Series [1] relates to Human immunodeficiency virus 1. The series can be described thus: Antiviral activity against HIV1 harboring K103N mutant infected in human TZM-bl cells. Type of series: functional, organism-based. The following applies: Human immunodeficiency virus 1, TZM-bl. The procedure, abridged:
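TZM-bl cells (2x10⁵/mL) were infected with mutant virus in the presence of 15 µg/mL DEAE-dextran. A17 (IIIB variant) was grown in H9 cells; the other mutants were NL4-3-based plasmids transfected into 293T cells, then expanded in H9 cells. Compounds were tested at 0.05–500 nM (DMSO constant within an assay) for 48 hr at 37°C. Read-out was luciferase RLU from lysed cells, with at least 6 replicates over multiple days.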

Series [2] is described as follows: Selectivity ratio of IC50 for antiviral activity against wild type HIV1 IIIB infected in human TZM-bl cells to IC50 for antiviral activity against HIV1 harboring K103N mutant infected in human TZM-bl cells. The series is classed as toxicity, cell-based. The settings on record: human immunodeficiency virus 1. Put shortly:
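TZM-bl cells (2x10⁵/mL) with 15 µg/mL DEAE-dextran were infected with HIV-1 IIIB, A17 (K103N/Y181C) IIIB variant, or NL4-3-based NNRTI-resistant mutants. Compound was present at 0.05–500 nM (DMSO held constant, 0.005% or 0.05%) for 48 hr at 37°C, 5% CO₂.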

Series [3] can be described thus: Selectivity index, ratio of CC50 for cytotoxicity against human TZM-bl cells assessed as reduction in cell viability by MTS assay to EC50 for antiviral activity against HIV1 harboring A17 mutant infected in human TZM-bl cells. The series is classed as toxicity, cell-based. The following applies: read-out: Ratio CC50/EC50.
Series [4] deals with Human immunodeficiency virus. The series can be described thus: Antiviral activity against wild type HIV IIIB infected in human TZM-bl cells. Type of series: functional, organism-based. The settings on record: Human immunodeficiency virus 1, IIIB. Put shortly: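 TZM-bl cells (2x10⁵/mL) infected with HIV-1 IIIB grown in H9 cells, with 15 µg/mL DEAE-dextran; serial dilutions from 10 mM DMSO stocks, DMSO held constant (0.005% or 0.05%); 37°C, 5% CO₂, 48 hr; cells lysed, luciferase RLU read.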

A short description of series [5]: AUC (0 to 24 hrs) in BALB/c mouse plasma at 250 mg/kg, IG measured at 0.5 to 24 hrs by HPLC-MS analysis. The series is classed as ADME, organism-based. More on the design: time upper 24 hrs, time lower 0.5 hrs, dose 250 mg/kg, route ig. The settings on record: po. The procedure, abridged: (§1)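 Mice averaging 20 g (24 animals) were fasted 1 h before and 1 h after dosing. They received 250 mg/kg as 0.5 ml suspension in 1% CMC, 0.05% Tween 80 by intragastric intubation. Blood and brain were taken after decapitation at 0.5, 1, 2, 3, 5, 8 and 24 h (3 per time point). Plasma was frozen at -20°C and brain at -120 °C. Quantification was by UPLC-HRMS (ESI+, EIC m/z 476.0691) against plasma-matrix standards. Parameters were derived by noncompartmental analysis; LLOQ 5 ng/ml, with values below it set to 2.5.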

The nature of series [6]: AUC (0 to infinity) in BALB/c mouse brain at 250 mg/kg, IG measured at 0.5 to 24 hrs by HPLC-MS analysis. The series is classed as ADME, organism-based. More on the design: time upper 24 hrs, time lower 0.5 hrs, dose 250 mg/kg, route ig. The following applies: po. The procedure, abridged:
as §1

Series [7] can be described thus: Cmax in BALB/c mouse plasma at 250 mg/kg, IG measured at 0.5 to 24 hrs by HPLC-MS analysis. Type of series: ADME, organism-based. More on the design: time lower 0.5 hrs, dose 250 mg/kg, time upper 24 hrs, route ig. The following applies: in vivo, po. The procedure, abridged: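 Mice (~20 g; food withheld 1 h before and after dosing), single dose as 0.5 ml suspension in 1% CMC/0.05% Tween 80 by gavage. Three animals per time point (0.5–24 h). Heparinized plasma frozen at -20°C, quantified by UPLC-ESI(+)-QTOF-MS (EIC m/z 476.0691) against plasma-matrix standards. LLOQ 5 ng/ml, lower values set to 2.5 ng/ml. Noncompartmental analysis.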

Series [8] is described as follows: Tmax in BALB/c mouse plasma at 250 mg/kg, IG measured at 0.5 to 24 hrs by HPLC-MS analysis. The series is classed as ADME, organism-based. The following applies: in vivo, po, time 0.5-24 hrs. Put shortly:
as §1

Series [9] can be described thus: Tmax in BALB/c mouse brain at 250 mg/kg, IG measured at 0.5 to 24 hrs by HPLC-MS analysis. The following applies: po, time 0.5-24 hrs. The series is classed as ADME, organism-based. The procedure, abridged:
as §1

Series [10] can be described thus: Acute toxicity in BALB/c mouse at 2000 mg/kg, IG measured for 14 days. The series is classed as organism-based. The settings on record: in vivo, po, 336 h, time 14 day. The procedure, abridged: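 Male Balb/C mice, 5–6 weeks old and 19–21 g, were deprived of food and water for 1.5–2 h. They were given a single intragastric 2000 mg/kg dose at 0.5 ml/20 g, prepared just before use. Controls received 0.5 ml of 1% starch gel intragastrically. There were 5 mice per group, observed for 14 days for condition and weight; weight was compared by Šídák's multiple comparisons test.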

Series [11] can be described thus: Subacute toxicity in BALB/c mouse assessed as pathological change in heart at 25 to 250 mg/kg, IG measured daily for 30 days by H and E staining based histological analysis. Type of series: organism-based. The following applies: in vivo, po, 720 h, dose 25-250 mg/kg, time 30 day. The procedure, abridged:
(§2)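 Male Balb/C mice (17 per group) received 25 or 250 mg/kg intragastrically in 1% starch gel once daily for 30 days, against starch gel controls. Internal organs were examined macroscopically after the study. Sections were paraffin-embedded and stained with hematoxylin and eosin.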

Series [12] can be described thus: Subacute toxicity in BALB/c mouse assessed as pathological change in kidney at 25 to 250 mg/kg, IG measured daily for 30 days by H and E staining based histological analysis. The series is classed as organism-based. The following applies: in vivo, po, 720 h, dose 25-250 mg/kg, time 30 day. The procedure, abridged: as §2
A short description of series [13]: Subacute toxicity in BALB/c mouse assessed as pathological change in intestine at 25 to 250 mg/kg, IG measured daily for 30 days by H and E staining based histological analysis. Type of series: organism-based. The settings on record: in vivo, po, 720 h, dose 25-250 mg/kg, time 30 day. Put shortly: as §2
Series [14] is described as follows: Subacute toxicity in BALB/c mouse assessed as pathological change in liver at 25 to 250 mg/kg, IG measured daily for 30 days by H and E staining based histological analysis. Type of series: organism-based. The following applies: in vivo, po, 720 h, dose 25-250 mg/kg, time 30 day. Put shortly:
as §2

Series [15] is described as follows: Subacute toxicity in BALB/c mouse assessed as reduction in […] level at 25 to 250 mg/kg, IG measured daily for 30 days. The series is classed as organism-based. The settings on record: in vivo, po, 720 h, dose 25-250 mg/kg, time 30 day. The procedure, abridged: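 Dosing was daily intragastric 25 or 250 mg/kg in 1% starch gel (0.2 ml/20 g) for 30 days in male Balb/C mice, 17 per group, with starch gel controls. After the final dose, mice were fasted for 2 h with water available, then bled. Serum was clotted for 30 min at room temperature and centrifuged at 3500 rpm. Total protein, urea, creatinine, AST, ALT and alkaline phosphatase were assayed and compared by Mann-Whitney with Holm-Šídák, p < 0.05.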

A short description of series [16]: Subacute toxicity in BALB/c mouse assessed as reduction in WBC count at 25 to 250 mg/kg, IG measured daily for 30 days. Type of series: organism-based. The settings on record: in vivo, po, 720 h, dose 25-250 mg/kg, time 30 day.
The nature of series [17]: Subacute toxicity in BALB/c mouse assessed as effect on heart weight at 25 to 250 mg/kg, IG measured daily for 30 days. The series is classed as organism-based. The settings on record: in vivo, po, 720 h, dose 25-250 mg/kg, time 30 day.
Series [18] in a line: Subacute toxicity in BALB/c mouse assessed as effect on adrenal gland weight at 25 to 250 mg/kg, IG measured daily for 30 days. The series is classed as organism-based. The settings on record: in vivo, po, 720 h, dose 25-250 mg/kg, time 30 day.
The subject of the next series is TZM. Nature of the series: Cytotoxicity against human TZM-bl cells assessed as reduction in viability incubated for 48 hrs by CellTiter-Blue cell viability assay. Background: Resazurin is reduced to fluorescent resorufin, in cell work by metabolically active cells.
Series [19] is described as follows: Neurotoxicity in mouse primary neurons assessed as loss of MAP-2 intensity at 0.0001 to 10 uM incubated for 48 hrs by semi-quantitative analysis. The following applies: neuron.

Molecules are shown by their SMILES.

Data on one compound can be found in ChEMBL document CHEMBL5338759, “N-Phenyl-1-(phenylsulfonyl)-1H-1,2,4-triazol-3-amine as a New Class of HIV-1 Non-nucleoside Reverse Transcriptase Inhibitor” (J Med Chem, 2023).

In general, IC50 refers to the point on the concentration scale where inhibition reaches its midpoint. In general, AUC(0-t) refers to the area under the concentration-time curve up to a stated or last time point. In general, AUC(0-inf) refers to the area under the concentration-time curve extrapolated to infinity. Read a low AUC(0-inf) as low exposure. As a reminder, the Cmax is the highest concentration seen after dosing. What is called Tmax is the time at which the peak concentration occurs. In general, CC50 refers to the concentration at which the toxic effect on the cells reaches its halfway point. As to `N#C/C=C/c1ccc2c(S(=O)(=O)n3nc(Nc4ccc(C#N)c(Cl)c4)nc3N)cccc2c1`, the results for the concentration for half-maximal inhibition (IC50) in series [1] and in [4] were 5.9 nM and 0.31 nM, respectively. The “Ratio IC50” value in series [2] was 8.9. In series [3], the selectivity ratio came out at 1200. The compound further displayed an AUC(0-t) in series [5] of 397 µg·h/mL. Also, in series [6], the AUC(0-inf) worked out at 184 µg·h/mL. In series [7], this compound gave a Cmax of 81.4 ng/mL. In addition, the figures for the time to peak (Tmax) in series [8] and in series [9] were 0.7 h and 2 h, respectively. Further, the Activity entry is reported as “Non-Toxic” in [10]; “Non-Toxic” in series [11]; “Non-Toxic” in [12]; “Non-Toxic” in series [13]; “Toxic” in [14]; “Non-Toxic” in series [15]. Also, the Activity entry in series [16], in [17], in series [18] and in [19] was “Non-Toxic” in each case. Also, the CC50 with TZM came to 4800 nM.
